According to ChEMBL document CHEMBL4145662, “Novel Nonsteroidal Progesterone Receptor (PR) Antagonists with a Phenanthridinone Skeleton” (ACS Med Chem Lett, 2018):
The source made the active and inactive calls. No cut-off for these calls is given here.

Legend:
Homo sapiens [1] = organism: Homo sapiens; experiment: Selectivity ratio of IC50 for human RORbeta1 expressed in HEK293 cells to IC50 for PR in human T47D cells assessed as inhibition of progesterone-induced alkaline phosphatase activity; assay type: cell-based
Homo sapiens [2] = organism: Homo sapiens; experiment: Selectivity ratio of IC50 for human CMX-GRalpha expressed in HEK293 cells to IC50 for PR in human T47D cells assessed as inhibition of progesterone-induced alkaline phosphatase activity; assay type: cell-based
Progesterone receptor [3] = biological target: T1, Progesterone receptor (Homo sapiens, UniProt P06401); experiment: Displacement of [1,2,6,7-3H]progesterone from recombinant human GST-tagged PGR LBD (678 to 933 residues) expressed in baculovirus-infected insect cells measured after 24 hrs by liquid scintillation counting method
T1 sequence (P06401 whole entry): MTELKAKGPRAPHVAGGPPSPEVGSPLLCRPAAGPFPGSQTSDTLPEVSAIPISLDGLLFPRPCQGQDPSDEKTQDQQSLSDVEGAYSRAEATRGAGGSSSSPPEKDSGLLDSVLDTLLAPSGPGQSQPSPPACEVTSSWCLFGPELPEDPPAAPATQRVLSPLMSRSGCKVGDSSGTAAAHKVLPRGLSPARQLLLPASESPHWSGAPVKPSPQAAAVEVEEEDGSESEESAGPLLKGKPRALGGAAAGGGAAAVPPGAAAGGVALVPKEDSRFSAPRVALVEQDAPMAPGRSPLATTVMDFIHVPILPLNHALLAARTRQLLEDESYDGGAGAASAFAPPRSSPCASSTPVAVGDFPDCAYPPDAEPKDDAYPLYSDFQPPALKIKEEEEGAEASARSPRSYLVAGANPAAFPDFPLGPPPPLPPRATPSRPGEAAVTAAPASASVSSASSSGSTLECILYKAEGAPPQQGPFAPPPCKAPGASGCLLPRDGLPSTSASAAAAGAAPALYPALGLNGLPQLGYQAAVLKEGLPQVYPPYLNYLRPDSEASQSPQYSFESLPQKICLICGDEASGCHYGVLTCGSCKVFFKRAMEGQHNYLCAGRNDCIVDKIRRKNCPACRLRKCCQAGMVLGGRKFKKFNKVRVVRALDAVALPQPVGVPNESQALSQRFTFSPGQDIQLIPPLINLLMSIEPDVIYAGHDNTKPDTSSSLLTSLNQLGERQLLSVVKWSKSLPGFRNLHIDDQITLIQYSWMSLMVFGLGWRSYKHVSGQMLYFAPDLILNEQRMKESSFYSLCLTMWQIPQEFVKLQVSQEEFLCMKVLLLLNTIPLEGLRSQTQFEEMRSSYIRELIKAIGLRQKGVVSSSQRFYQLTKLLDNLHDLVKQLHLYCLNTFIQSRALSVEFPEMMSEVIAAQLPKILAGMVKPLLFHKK

Progesterone receptor [4] = biological target: T1, Progesterone receptor; experiment: Antagonist activity at PR in human T47D cells assessed as inhibition of progesterone-induced alkaline phosphatase activity measured after 24 hrs; assay type: cell-based
Homo sapiens [5] = organism: Homo sapiens; experiment: Selectivity ratio of IC50 for human GAL4N-fused LXRbeta LBD expressed in HEK293 cells to IC50 for PR in human T47D cells assessed as inhibition of progesterone-induced alkaline phosphatase activity; assay type: cell-based
Progesterone receptor [6] = biological target: T1, Progesterone receptor; experiment: Agonist activity at PR in human T47D cells at 10 uM; assay type: cell-based
Homo sapiens [7] = organism: Homo sapiens; experiment: Selectivity ratio of IC50 for human RORalpha1 expressed in HEK293 cells to IC50 for PR in human T47D cells assessed as inhibition of progesterone-induced alkaline phosphatase activity; assay type: cell-based
Homo sapiens [8] = organism: Homo sapiens; experiment: Selectivity ratio of IC50 for human RORgamma1 expressed in HEK293 cells to IC50 for PR in human T47D cells assessed as inhibition of progesterone-induced alkaline phosphatase activity; assay type: cell-based
[9] = biological target: T2, Progesterone receptor (Homo sapiens) (UniProt P06401); experiment: Antagonist activity at PR in human T47D cells assessed as inhibition of progesterone-induced beta1-Na/K-ATPase expression at 0.1 to 10 uM measured after 24 hrs by Western blot analysis; assay type: cell-based
T2 sequence (whole entry): T1 sequence (P06401 whole entry)
Method in brief: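 Validation in T47D cells by Western blotting of the β1 subunit of Na/K-ATPase, a PR-regulated protein.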

[10] = biological target: T3, Nuclear receptor ROR-beta (Homo sapiens, UniProt Q92753); experiment: Antagonist activity at human RORbeta1 expressed in HEK293 cells after 24 hrs by luciferase reporter gene assay; assay type: cell-based
T3 sequence (Q92753 whole entry): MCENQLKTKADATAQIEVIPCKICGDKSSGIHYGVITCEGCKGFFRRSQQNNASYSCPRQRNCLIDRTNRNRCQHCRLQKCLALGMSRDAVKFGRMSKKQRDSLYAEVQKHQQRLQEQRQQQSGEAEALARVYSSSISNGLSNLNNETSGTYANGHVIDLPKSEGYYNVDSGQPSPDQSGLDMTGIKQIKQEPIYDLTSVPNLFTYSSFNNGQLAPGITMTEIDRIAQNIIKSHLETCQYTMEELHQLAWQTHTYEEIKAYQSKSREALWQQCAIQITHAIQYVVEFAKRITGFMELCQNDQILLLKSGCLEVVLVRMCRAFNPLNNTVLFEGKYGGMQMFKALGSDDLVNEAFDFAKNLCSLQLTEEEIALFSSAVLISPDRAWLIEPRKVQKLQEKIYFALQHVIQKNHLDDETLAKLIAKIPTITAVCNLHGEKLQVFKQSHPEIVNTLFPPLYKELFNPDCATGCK
Method in brief: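 Inverse agonism at RORα, RORβ or RORγ measured by reporter gene assay.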

Homo sapiens [11] = organism: Homo sapiens; experiment: Selectivity ratio of IC50 for human CMX-AR expressed in HEK293 cells to IC50 for PR in human T47D cells assessed as inhibition of progesterone-induced alkaline phosphatase activity; assay type: cell-based
[12] = biological target: T4, Oxysterols receptor LXR-alpha (Homo sapiens, UniProt Q13133); experiment: Antagonist activity at human GAL4N-fused LXRalpha LBD expressed in HEK293 cells assessed as reduction in T0901317-induced transactivation activity after 24 hrs by luciferase reporter gene assay; assay type: cell-based
T4 sequence (Q13133 whole entry): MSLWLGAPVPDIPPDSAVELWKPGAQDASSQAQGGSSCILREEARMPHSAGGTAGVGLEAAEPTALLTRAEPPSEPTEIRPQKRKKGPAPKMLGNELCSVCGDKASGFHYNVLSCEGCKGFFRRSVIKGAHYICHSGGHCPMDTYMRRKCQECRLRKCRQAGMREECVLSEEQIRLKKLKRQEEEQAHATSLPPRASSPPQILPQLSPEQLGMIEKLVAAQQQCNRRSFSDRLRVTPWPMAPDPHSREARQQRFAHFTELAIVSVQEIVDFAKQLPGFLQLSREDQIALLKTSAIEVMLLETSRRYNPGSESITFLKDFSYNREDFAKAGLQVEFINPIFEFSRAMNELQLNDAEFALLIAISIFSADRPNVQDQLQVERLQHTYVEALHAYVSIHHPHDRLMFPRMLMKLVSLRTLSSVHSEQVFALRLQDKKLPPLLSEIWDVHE

Homo sapiens [13] = organism: Homo sapiens; experiment: Selectivity ratio of IC50 for human GAL4N-fused LXRalpha LBD expressed in HEK293 cells to IC50 for PR in human T47D cells assessed as inhibition of progesterone-induced alkaline phosphatase activity; assay type: cell-based

Row | IC50 (Progesterone receptor [3]) [nM] | IC50 (Progesterone receptor [4]) [nM] | Activity (Progesterone receptor [6]) | inhibition [9] | IC50 [10] [nM] | IC50 [12] [nM] | Compound | Ratio IC50 (Homo sapiens [1]) | Ratio IC50 (Homo sapiens [2]) | Ratio IC50 (Homo sapiens [5]) | Ratio IC50 (Homo sapiens [7]) | Ratio IC50 (Homo sapiens [8]) | Ratio IC50 (Homo sapiens [11]) | Ratio IC50 (Homo sapiens [13])
1 | 150 | 27 | Not Active | Active | > 20000 | > 20000 | Cc1cc(C(O)(C(F)(F)F)C(F)(F)F)cc2c3ccc(F)cc3c(=O)n(C)c12 | > 300 | > 300 | > 300 | > 300 | > 300 | > 10 | > 300
2 | 340 | 46 | Not Active | Active | > 20000 | > 20000 | Cc1cc(C(O)(C(F)(F)F)C(F)(F)F)cc2c1[nH]c(=O)c1cc(F)ccc12 | > 300 | > 300 | > 300 | > 300 | > 300 | > 30 | > 300
3 | 1500 | 150 | Not Active | Active | > 20000 | > 20000 | Cc1cc(C(O)(C(F)(F)F)C(F)(F)F)cc2c1[nH]c(=O)c1ccccc12 | > 100 | > 100 | > 100 | > 100 | > 100 | > 100 | > 100
